The target of assay [1] is T1, Beta-galactosidase/Glucosylceramidase (Bos taurus, UniProt Q58D55+Q2KHZ8).
T1 sequence (Q58D55 whole entry): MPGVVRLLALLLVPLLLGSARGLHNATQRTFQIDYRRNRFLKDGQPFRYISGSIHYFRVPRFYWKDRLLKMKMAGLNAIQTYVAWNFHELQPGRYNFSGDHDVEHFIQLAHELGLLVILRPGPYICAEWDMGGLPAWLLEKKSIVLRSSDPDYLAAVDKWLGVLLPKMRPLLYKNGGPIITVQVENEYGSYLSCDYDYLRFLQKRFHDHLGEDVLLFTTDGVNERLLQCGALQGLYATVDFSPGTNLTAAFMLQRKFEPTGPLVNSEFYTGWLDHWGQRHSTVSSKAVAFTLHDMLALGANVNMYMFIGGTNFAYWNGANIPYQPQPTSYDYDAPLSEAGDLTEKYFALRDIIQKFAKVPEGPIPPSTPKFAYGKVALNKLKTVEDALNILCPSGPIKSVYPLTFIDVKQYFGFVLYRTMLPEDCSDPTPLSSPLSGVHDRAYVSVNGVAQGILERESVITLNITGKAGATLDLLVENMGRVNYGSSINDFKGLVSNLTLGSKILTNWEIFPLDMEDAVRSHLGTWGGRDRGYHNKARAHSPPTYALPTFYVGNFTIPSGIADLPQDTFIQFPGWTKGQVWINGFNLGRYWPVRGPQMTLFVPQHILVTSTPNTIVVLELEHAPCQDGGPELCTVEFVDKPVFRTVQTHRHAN
T1 sequence (Q2KHZ8 whole entry): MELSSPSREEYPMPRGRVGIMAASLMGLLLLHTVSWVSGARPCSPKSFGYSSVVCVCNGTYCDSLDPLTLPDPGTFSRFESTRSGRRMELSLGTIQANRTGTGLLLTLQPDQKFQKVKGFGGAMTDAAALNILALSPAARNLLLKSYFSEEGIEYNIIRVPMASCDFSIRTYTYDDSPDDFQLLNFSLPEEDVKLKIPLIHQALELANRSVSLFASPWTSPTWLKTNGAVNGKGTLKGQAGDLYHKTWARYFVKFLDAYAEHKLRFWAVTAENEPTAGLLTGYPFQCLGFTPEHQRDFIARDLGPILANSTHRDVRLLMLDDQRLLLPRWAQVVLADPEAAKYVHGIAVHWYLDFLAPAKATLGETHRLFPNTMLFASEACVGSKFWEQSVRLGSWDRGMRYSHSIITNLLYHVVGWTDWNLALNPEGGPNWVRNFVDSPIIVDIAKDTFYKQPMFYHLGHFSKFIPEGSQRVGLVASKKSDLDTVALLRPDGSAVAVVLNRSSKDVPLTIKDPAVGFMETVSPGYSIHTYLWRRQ
Briefly: Inhibition of bovine liver beta-glucosidase/beta-galatosidase.

Assay [2] addresses T2, Beta-galactosidase (Bos taurus) (UniProt Q58D55).
T2 sequence (whole entry): T1 sequence (Q58D55 whole entry)
Briefly: Inhibition of bovine kidney beta-D-galactosidase at 1 mg/ml after 10 to 20 mins. Summed up:
(§1)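 Enzyme was pre-incubated with test solution at 1 mg/ml, or dH2O for controls, for 10–20 min at 27 °C. Substrate was added and incubation continued for the same time at 27 °C. The reaction was stopped with glycine solution and read at 405 nm. Each sample and control ran in three wells at the enzyme's optimal pH. Values are % inhibition.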

Assay [3] has as its system Penicillium decumbens. Briefly: Inhibition of Penicillium decumbens naringinase at 1 mg/ml after 10 to 20 mins. Summed up:
as §1

Assay [4] is filed under the species Bos taurus. Briefly: Inhibition of bovine kidney N-acetyl-beta-D-glucosaminidase at 1 mg/ml after 10 to 20 mins. In a few lines:
as §1

For assay [5], the target named is Alpha-galactosidase (Coffea arabica) (UniProt Q42656). Briefly: Inhibition of green coffee beans alpha-D-galactosidase at 1 mg/ml after 10 to 20 mins. Summed up:
as §1

Assay [6] addresses T3, Beta-galactosidase (Bos taurus, UniProt Q58D55).
T3 sequence (Q58D55 whole entry): T1 sequence (Q58D55 whole entry)
Briefly: Inhibition of bovine kidney beta-D-galactosidase after 10 to 20 mins. In a few lines:
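Bovine kidney β-D-galactosidase was pre-incubated with test solution, or dH2O for controls, for 10–20 min at 27 °C. Substrate was added for a further 10–20 min at 27 °C, then glycine solution, and absorbance at 405 nm. Wells were run in triplicate. Ki and inhibition mode came from Lineweaver–Burk double-reciprocal slopes.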

The test system of assay [7] is Canavalia ensiformis. The experiment in a line: Inhibition of jack bean alpha-D-mannosidase at 1 mg/ml after 10 to 20 mins. In a few lines: as §1
In assay [8] the test system is Geobacillus stearothermophilus. Briefly: Inhibition of Bacillus stearothermophilus alpha-D-glucosidase at 1 mg/ml after 10 to 20 mins. Summed up: as §1
The test system of assay [9] is Cellulomonas fimi. Briefly: Inhibition of Cellulomonas fimi beta-D-mannosidase at 1 mg/ml after 10 to 20 mins. Summed up: as §1
Assay [10] concerns Saccharomyces cerevisiae. Briefly: Inhibition of Saccharomyces cerevisiae alpha-D-glucosidase at 1 mg/ml after 10 to 20 mins. Summed up:
as §1

Assay [11] relates to Prunus. The experiment in a line: Inhibition of almond beta-D-glucosidase at 1 mg/ml after 10 to 20 mins. In a few lines:
as §1

Assay [12] concerns Oryza sativa. Briefly: Inhibition of rice alpha-D-glucosidase at 1 mg/ml after 10 to 20 mins. In a few lines:
as §1

Assay [13] in a line: Inhibition of lysosomal alpha-glucosidase.
Assay [14] is described as follows: Inhibition of lysosomal beta-glucosidase. The conditions noted are these: concentration not given here. In a few lines:
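Enzyme and test solution (or water for controls) were pre-incubated at 27 °C for 10–20 min. Substrate was then added and incubated at 27 °C for 10–20 min. The reaction was stopped with glycine solution and absorbance read at 405 nm. Wells were in triplicate with triplicate controls. Results are % inhibition at 1 mg/ml at optimal pH.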

Assay [15] in a line: Inhibition of lysosomal alpha-glucosidase.
Assay [16] in a line: Inhibition of alpha-glucosidase.
Assay [17] deals with T4, Lysosomal acid glucosylceramidase (Homo sapiens, UniProt P04062).
T4 sequence (P04062 whole entry): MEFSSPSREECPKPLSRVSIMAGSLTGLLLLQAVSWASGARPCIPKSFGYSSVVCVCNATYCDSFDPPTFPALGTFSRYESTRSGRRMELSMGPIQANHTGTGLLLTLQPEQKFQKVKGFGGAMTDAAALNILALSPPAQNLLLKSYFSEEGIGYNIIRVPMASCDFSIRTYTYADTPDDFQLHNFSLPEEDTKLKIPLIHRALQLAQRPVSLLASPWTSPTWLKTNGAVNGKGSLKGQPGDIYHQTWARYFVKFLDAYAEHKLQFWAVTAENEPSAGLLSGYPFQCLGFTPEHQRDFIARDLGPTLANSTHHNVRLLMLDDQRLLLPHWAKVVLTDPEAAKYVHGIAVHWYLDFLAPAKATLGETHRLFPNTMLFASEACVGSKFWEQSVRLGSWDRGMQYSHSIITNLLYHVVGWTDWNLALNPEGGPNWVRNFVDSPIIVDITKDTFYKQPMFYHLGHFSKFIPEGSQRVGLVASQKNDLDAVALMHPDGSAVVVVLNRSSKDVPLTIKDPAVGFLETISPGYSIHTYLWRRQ
Briefly: Uncompetitive inhibition of human beta-glucosidase by Michaelis-Menten kinetics analysis.

Calls of active or inactive are those of the source. The calls are words filed in the database; no cut-off is given here.

Chain of Alpha-galactosidase (Coffea arabica) (Q42656 16-378 limits assumed): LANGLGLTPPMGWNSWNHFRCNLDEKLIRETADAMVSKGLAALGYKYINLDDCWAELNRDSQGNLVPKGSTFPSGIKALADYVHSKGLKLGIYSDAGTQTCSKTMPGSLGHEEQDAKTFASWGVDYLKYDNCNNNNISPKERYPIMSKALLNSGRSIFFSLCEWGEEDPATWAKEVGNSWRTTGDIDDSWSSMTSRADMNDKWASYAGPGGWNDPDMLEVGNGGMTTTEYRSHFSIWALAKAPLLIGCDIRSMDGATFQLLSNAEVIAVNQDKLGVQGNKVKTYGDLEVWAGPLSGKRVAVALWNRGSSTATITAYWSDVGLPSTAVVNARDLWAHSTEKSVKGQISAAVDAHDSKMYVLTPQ

`O[C@@H]1[C@@H](O)[C@H](O)[C@@]2(O)CO[C@H]1N2`: in [1], the Ki was found to be 45 µM.

As to `CCCN1C[C@@H](CO)O[C@H](OC)C1`, the inhibition in assay [2] is 54%; in [3] it was 9%; in assay [8], 9%; in assay [10], 8%. Moreover, the inhibition result in assay [4], in [5], in [7], in [9], in assay [11] and in [12] was “inactive” each time. In [6], this compound came in with an IC50 of 75.5 µM.

With `CO[C@@H]1CN(C)C[C@@H](CO)O1`, the figures for the inhibition in [2] and in [10] were 48% and 24%, respectively. The inhibition result in [3], in assay [4], in assay [5], in [7], in assay [8] and in assay [9] was “inactive” throughout. Further, the inhibition result in [11] and in [12] was “inactive” throughout. This compound also displayed an IC50 in assay [6] of 88.6 µM. Besides, in [6], the Ki was 126 µM.

As for `O[C@H]1[C@H](O)[C@@H](O)CN2CC[C@H](O)[C@H]12` [CASTANOSPERMINE], the Ki in assay [13] and in [15] was 0.1 µM each time. The inhibition in assay [14] is 96%; in assay [15] (concentration not given here) it was 100%.

`O=C(Nc1ccccc1)N1[C@@H]2OC[C@]1(O)[C@@H](O)[C@H](O)[C@H]2O` had a Ki in assay [1] of 30 µM. That is a double-digit micromolar value.

In turn, `O[C@@H]1[C@@H](O)[C@H](O)[C@@]2(O)CO[C@H]1N2C(=S)Nc1ccccc1` returned a Ki in assay [1] of 2.5 µM.

`CCCCCCCCN1C[C@@H](CO)O[C@H](OC)C1`: the values for the inhibition in assay [2] and in assay [9] were 51% and 6%, respectively. The inhibition entry in [3], in assay [4], in [5], in assay [7], in [8] and in [10] was “inactive” in each case. In addition, the inhibition result in assay [11] and in assay [12] was “inactive” each time. This compound showed an IC50 in assay [6] of 55.1 µM.

For `OC[C@H]1CNC[C@@H](O)[C@@H]1O`, the INH in assay [16] stood at 86 µM.

Take `O=C(Nc1ccccc1)N1[C@@H]2OC[C@]1(O)[C@@H](O)[C@@H](O)[C@H]2O`: in assay [1], the Ki came to 68 µM.

In [17], `OCCN1CCOCC1` showed an inhibition constant Ki of 620 µM.

Take `CCCCN1C[C@@H](CO)O[C@H](OC)C1`: the figures for the inhibition in assay [2], in assay [3] and in [4] were 45%, 7% and 8%, respectively. The inhibition result in assay [5], in assay [7], in assay [8], in [9], in assay [10] and in assay [11] was “inactive” each time. Also, the inhibition entry in assay [12] was “inactive”. In [6], this compound gave an IC50 of 70.3 µM.

The compound `O[C@@H]1[C@H](O)[C@H](O)[C@@]2(O)CO[C@H]1N2C(=S)Nc1ccccc1` had a Ki in assay [1] of 750 µM.

In the case of `CO[C@@H]1CNC[C@@H](CO)O1`, the inhibition in assay [2] turned out to be 27%; in assay [3], 9%; in assay [4] it was 10%; in assay [9], 5%; in assay [11], 4%. The inhibition result in assay [5], in assay [7], in assay [8], in [10] and in assay [12] was “inactive” each time.

In the case of `CO[C@@H]1CN(O)C[C@@H](CO)O1`, the inhibition was 82% in [2], 72% in assay [4], 58% in assay [10] and 29% in [12]. Besides, the inhibition result in [3], in [5], in assay [7], in assay [8], in [9] and in assay [11] was “inactive” in each case. This compound had an IC50 in assay [6] of 30.6 µM. Moreover, the Ki in assay [6] came to 20.2 µM.

In the case of `OCCC(O)CN1CCOCC1` (centres undefined), the Ki in assay [17] amounted to 640 µM.

The values above are taken from ChEMBL document CHEMBL1821567, “Synthesis and glycosidase inhibitory profiles of functionalised morpholines and oxazepanes” (Bioorg Med Chem, 2011).
